Values after ≈ are worked out from the molar mass of the structure shown.
What was measured:
Klebsiella pneumoniae = assay: Antibacterial activity against Klebsiella pneumoniae ATCC 13883 after 18 hrs; assay type: functional; details: ATCC 13883, 18 h
Method in brief: (§1)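 Broth microdilution in Nutrient Broth No. 2; stocks in ethanol diluted to 0.01–128 µg/ml (triclosan) or 0.25–256 µg/ml (glycosides). Overnight 37 °C NB2 cultures diluted 1 in 10^4 in saline and added to the dilutions. Incubation at 37 °C with agitation, OD read every 15 min; MIC is the lowest concentration preventing any OD rise after 18 h.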

Staphylococcus aureus [1] = assay: Antibacterial activity against Staphylococcus aureus ATCC 6538P after 18 hrs; assay type: functional; method in brief: as §1
Serratia marcescens = assay: Antibacterial activity against Serratia marcescens OCC 217 after 18 hrs; assay type: functional; details: OCC 217, 18 h; method in brief: as §1
Escherichia coli [2] = assay: Antibacterial activity against Escherichia coli ATCC 11775 after 18 hrs; assay type: functional; method in brief: as §1
[3] = Antibacterial activity against Salmonella enterica subspecies enterica serotype Indiana OCC 597 after 18 hrs; assay type: functional, Salmonella enterica subsp. enterica serovar Indiana; details: OCC 597, 18 h; method in brief: as §1
Klebsiella aerogenes = assay: Antibacterial activity against Enterobacter aerogenes ATCC 13048 after 18 hrs; assay type: functional; details: ATCC 13048, 18 h; method in brief: as §1
Streptococcus viridans = assay: Antibacterial activity against Streptococcus viridans OCC 234 after 18 hrs; assay type: functional; details: OCC 234, 18 h
Method in brief: (§2)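 Broth microdilution in Nutrient Broth No. 2. Ethanol stocks were diluted in broth to 0.01–128 µg/ml for triclosan and 0.25–256 µg/ml for glycosides. Overnight 37°C NB2 cultures were diluted 1 in 10^4 in saline and added to the wells. Plates were incubated at 37°C with OD read every 15 min after agitation. MIC was the lowest concentration giving no OD increase at 18 h.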

Cronobacter sakazakii = assay: Antibacterial activity against Cronobacter sakazakii 29544 after 18 hrs; assay type: functional; details: Cronobacter sakazakii, 29544, 18 h; method in brief: as §1
Staphylococcus aureus [4] = assay: Antibacterial activity against Staphylococcus aureus ATCC 6538 after 18 hrs; assay type: functional; details: ATCC 6538, 18 h; method in brief: as §1
[5] = Antibacterial activity against Salmonella enterica subspecies enterica serotype Arizonae OCC 706 after 18 hrs; assay type: functional, Salmonella enterica subsp. enterica serovar Arizonae; details: OCC 706, 18 h; method in brief: as §1
Citrobacter freundii = assay: Antibacterial activity against Citrobacter freundii OCC 851 after 18 hrs; assay type: functional; details: OCC 851, 18 h; method in brief: as §1
Staphylococcus aureus [6] = assay: Antibacterial activity against Staphylococcus aureus ATCC 25923 after 18 hrs; assay type: functional; details: ATCC 25923, 18 h; method in brief: as §1
Aeromonas hydrophila = assay: Antibacterial activity against Aeromonas hydrophila OCC 778 after 18 hrs; assay type: functional; details: OCC 778, 18 h; method in brief: as §1
Escherichia hermannii = assay: Antibacterial activity against Escherichia hermannii 33650 after 18 hrs; assay type: functional; details: Atlantibacter hermannii, 33650, 18 h; method in brief: as §1
Salmonella typhimurium = assay: Antibacterial activity against Salmonella enterica subspecies enterica serotype typhimurium ATCC 14028 after 18 hrs; assay type: functional, Salmonella enterica subsp. enterica serovar Typhimurium; details: ATCC 14028, 18 h; method in brief: as §1
Pseudomonas aeruginosa = assay: Antibacterial activity against Pseudomonas aeruginosa ATCC 27853 after 18 hrs; assay type: functional; details: ATCC 27853, 18 h; method in brief: as §1
[7] = test system: Staphylococcus saprophyticus; assay: Antibacterial activity against Staphylococcus saprophyticus ATCC 15305 after 18 hrs; assay type: functional; details: ATCC 15305, 18 h; method in brief: as §2
[8] = Antibacterial activity against Salmonella enterica subspecies enterica serotype Virchow NCTC 5742 after 18 hrs; assay type: functional, Salmonella enterica subsp. enterica serovar Virchow; details: NCTC 5742, 18 h; method in brief: as §1
Streptococcus pneumoniae = assay: Antibacterial activity against Streptococcus pneumoniae 6305 after 18 hrs; assay type: functional; details: Streptococcus pneumoniae, 6305, 18 h; method in brief: as §2
Streptococcus pyogenes = assay: Antibacterial activity against Streptococcus pyogenes ATCC 19615 after 18 hrs; assay type: functional; details: ATCC 19615, 18 h; method in brief: as §2
[9] = Antibacterial activity against Salmonella enterica subspecies enterica serotype Pullorum OCC 273 after 18 hrs; assay type: functional, Salmonella enterica subsp. enterica serovar Pullorum; details: OCC 273, 18 h; method in brief: as §1
Escherichia coli [10] = assay: Antibacterial activity against Escherichia coli OCC 122 after 18 hrs; assay type: functional; details: OCC 122, 18 h; method in brief: as §1
Staphylococcus aureus [11] = assay: Antibacterial activity against Staphylococcus aureus OCC 104 after 18 hrs; assay type: functional; details: OCC 104, 18 h; method in brief: as §1
Escherichia coli [12] = assay: Antibacterial activity against Escherichia coli NCTC 13216 after 18 hrs; assay type: functional; details: NCTC 13216, 18 h; method in brief: as §1
[13] = Antibacterial activity against Salmonella enterica subspecies enterica serotype Infantis OCC 2133 after 18 hrs; assay type: functional, Salmonella enterica subsp. enterica serovar Infantis; details: OCC 2133, 18 h; method in brief: as §1
Hafnia alvei = assay: Antibacterial activity against Hafnia alvei 13337 after 18 hrs; assay type: functional; details: Hafnia alvei, 13337, 18 h; method in brief: as §1
Escherichia coli [14] = assay: Antibacterial activity against Escherichia coli ATCC 25922 after 18 hrs; assay type: functional; details: ATCC 25922, 18 h; method in brief: as §1
Escherichia coli [15] = assay: Antibacterial activity against Escherichia coli ATCC 8739 after 18 hrs; assay type: functional; details: ATCC 8739, 18 h; method in brief: as §1
Staphylococcus aureus [16] = assay: Antibacterial activity against Staphylococcus aureus OCC 106 after 18 hrs; assay type: functional; details: OCC 106, 18 h; method in brief: as §1

MIC (Klebsiella pneumoniae): 0.5 µg/mL (≈ 1.11 µM) | MIC (Staphylococcus aureus [1]): 0.5 µg/mL (≈ 1.11 µM) | MIC (Serratia marcescens): > 256 µg/mL | MIC (Escherichia coli [2]): 0.5 to 32 µg/mL (≈ 1.11 to 70.8 µM) | MIC [3]: 2 to 16 µg/mL (≈ 4.43 to 35.4 µM) | MIC (Klebsiella aerogenes): 8 µg/mL (≈ 17.7 µM) | MIC (Streptococcus viridans): 256 µg/mL (≈ 567 µM) | MIC (Cronobacter sakazakii): 8 µg/mL (≈ 17.7 µM) | MIC (Staphylococcus aureus [4]): 0.5 µg/mL (≈ 1.11 µM) | MIC [5]: 2 to 16 µg/mL (≈ 4.43 to 35.4 µM) | MIC (Citrobacter freundii): 8 µg/mL (≈ 17.7 µM) | MIC (Staphylococcus aureus [6]): 0.5 µg/mL (≈ 1.11 µM) | MIC (Aeromonas hydrophila): 256 µg/mL (≈ 567 µM) | MIC (Escherichia hermannii): 2 µg/mL (≈ 4.43 µM) | MIC (Salmonella typhimurium): 2 to 16 µg/mL (≈ 4.43 to 35.4 µM) | MIC (Pseudomonas aeruginosa): > 256 µg/mL | MIC [7]: 8 µg/mL (≈ 17.7 µM) | MIC [8]: 2 to 16 µg/mL (≈ 4.43 to 35.4 µM) | MIC (Streptococcus pneumoniae): 128 µg/mL (≈ 283 µM) | MIC (Streptococcus pyogenes): 128 µg/mL (≈ 283 µM) | MIC [9]: 2 to 16 µg/mL (≈ 4.43 to 35.4 µM) | MIC (Escherichia coli [10]): 0.5 to 32 µg/mL (≈ 1.11 to 70.8 µM) | MIC (Staphylococcus aureus [11]): 0.5 µg/mL (≈ 1.11 µM) | MIC (Escherichia coli [12]): 0.5 to 32 µg/mL (≈ 1.11 to 70.8 µM) | MIC [13]: 2 to 16 µg/mL (≈ 4.43 to 35.4 µM) | MIC (Hafnia alvei): 0.5 µg/mL (≈ 1.11 µM) | MIC (Escherichia coli [14]): 0.5 to 32 µg/mL (≈ 1.11 to 70.8 µM) | MIC (Escherichia coli [15]): 0.5 to 32 µg/mL (≈ 1.11 to 70.8 µM) | MIC (Staphylococcus aureus [16]): 0.5 µg/mL (≈ 1.11 µM)
SMILES: OC[C@H]1O[C@@H](Oc2cc(Cl)ccc2Oc2ccc(Cl)cc2Cl)[C@H](O)[C@@H](O)[C@H]1O
